Experimental data taken from ChEMBL document CHEMBL1140488, “Influence of 6 or 8-substitution on the antiviral activity of 3-phenethylthiomethylimidazo[1,2-a]pyridine against human cytomegalovirus (HCMV) and varicella-zoster virus (VZV)” (Bioorg Med Chem, 2007).
In brackets after ≈: the same amount, converted by molar mass.

Key:
Human alphaherpesvirus 3 [1] = test: Antiviral activity against TK+ VZV OKA in HEL cells assessed as reduction of virus plaque formation; format: functional, organism-based; conditions: Human alphaherpesvirus 3, OKA
Human alphaherpesvirus 3 [2] = test: Antiviral activity against TK- VZV 07/1 in HEL cells assessed as reduction of virus plaque formation; format: functional, organism-based; conditions: Human alphaherpesvirus 3, 07/1, HEL
Human betaherpesvirus 5 [3] = test: Antiviral activity against HCMV AD169 in HEL cells assessed as reduction of virus plaque formation after 5 days; format: functional, organism-based; conditions: Human betaherpesvirus 5, AD169, HEL, 120 h
How it was run: (§1)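 Confluent human embryonic lung (HEL) cell monolayers in microtiter plates were inoculated with 100 PFU of HCMV (AD169 or Davis) and left 2 h for adsorption. Residual virus was then removed and compound was added at varying concentrations. Viral cytopathicity was read once it reached completion in untreated infected controls. EC50 is the concentration inhibiting cytopathicity by 50%.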

Human betaherpesvirus 5 [4] = test: Antiviral activity against HCMV Davis in HEL cells assessed as reduction of virus plaque formation after 5 days; format: functional, organism-based; conditions: Human betaherpesvirus 5, Davis, 120 h
How it was run: as §1, with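 “controls.” for “controls. EC50 is the concentration inhibiting cytopathicity by 50%.”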

[5] = Cytotoxicity against HEL cells assessed as alteration in cell morphology after 3 days; format: cell-based; conditions: human
How it was run: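 HEL cell cultures exposed to compound were inspected by microscope for altered morphology. MCC is the minimum concentration causing a microscopically detectable alteration of cell morphology.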

[6] = Cytotoxicity against HEL cells assessed as reduction of cell growth after 3 days; format: cell-based; conditions: human
How it was run: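 HEL cell suspensions were added to wells holding serial concentrations of compound and incubated 3 days at 37 °C in humidified CO2. Viable cells were then counted with a Coulter Counter. CC50 is the concentration reducing viable cell number by 50%.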

Row | Compound | EC50 (Human alphaherpesvirus 3 [1]) | EC50 (Human alphaherpesvirus 3 [2]) | EC50 (Human betaherpesvirus 5 [3]) | EC50 (Human betaherpesvirus 5 [4]) | MCC at 72 h [5] | CC50 at 72 h [6]
1 | Cc1cc(-c2cccc([N+](=O)[O-])c2)c2ncc(CSCCc3ccccc3)n2c1 | > 20 µg/mL | > 20 µg/mL | > 100 µg/mL | > 100 µg/mL | 100 µg/mL | 47 µg/mL (≈ 116 µM)
2 | Cc1cc(-c2ccc(C#N)cc2)cn2c(CSCCc3ccccc3)cnc12 | 2.2 µg/mL (≈ 5.74 µM) | 2 µg/mL (≈ 5.21 µM) | 1.8 µg/mL (≈ 4.69 µM) | 2.5 µg/mL (≈ 6.52 µM) | ≥ 20 µg/mL | 10.6 µg/mL (≈ 27.6 µM)
3 | Cc1cc(-c2cccc(F)c2)c2ncc(CSCCc3ccccc3)n2c1 | > 4 µg/mL | > 4 µg/mL | 2.2 µg/mL (≈ 5.84 µM) | 2.2 µg/mL (≈ 5.84 µM) | 20 µg/mL | 35 µg/mL (≈ 93 µM)
4 | c1ccc(CCSCc2cnc3ccc(-c4ccccc4)cn23)cc1 | 0.74 µg/mL (≈ 2.15 µM) | > 0.8 µg/mL | > 0.8 µg/mL | > 0.8 µg/mL | 4 µg/mL | 9.9 µg/mL (≈ 28.7 µM)
5 | Cc1cc(-c2ccccc2)c2ncc(CSCCc3ccccc3)n2c1 | > 4 µg/mL | > 4 µg/mL | > 4 µg/mL | > 4 µg/mL | 20 µg/mL | 33 µg/mL (≈ 92 µM)
6 | Cc1cc(-c2cccs2)cn2c(CSCCc3ccccc3)cnc12 | 4 µg/mL (≈ 11 µM) | > 4 µg/mL | 2.2 µg/mL (≈ 6.04 µM) | 2.2 µg/mL (≈ 6.04 µM) | 20 µg/mL | 32 µg/mL (≈ 87.8 µM)
7 | Cc1cc(-c2cccs2)c2ncc(CSCCc3ccccc3)n2c1 | 7.8 µg/mL (≈ 21.4 µM) | 4 µg/mL (≈ 11 µM) | 2.5 µg/mL (≈ 6.86 µM) | 2.2 µg/mL (≈ 6.04 µM) | 100 µg/mL | > 50 µg/mL
8 | Cc1cc(Br)cn2c(CSCCc3ccccc3)cnc12 | 0.48 µg/mL (≈ 1.33 µM) | 1.1 µg/mL (≈ 3.04 µM) | 0.32 µg/mL (≈ 0.886 µM) | 0.13 µg/mL (≈ 0.36 µM) | ≥ 2 µg/mL | 28 µg/mL (≈ 77.5 µM)
9 | Cc1cc(-c2ccsc2)c2ncc(CSCCc3ccccc3)n2c1 | 8.9 µg/mL (≈ 24.4 µM) | 8.6 µg/mL (≈ 23.6 µM) | 2.5 µg/mL (≈ 6.86 µM) | 2.5 µg/mL (≈ 6.86 µM) | 100 µg/mL | > 50 µg/mL
10 | Cc1cc(I)c2ncc(CSCCc3ccccc3)n2c1 | 2.6 µg/mL (≈ 6.37 µM) | 2.6 µg/mL (≈ 6.37 µM) | > 0.8 µg/mL | 1.8 µg/mL (≈ 4.41 µM) | ≥ 4 µg/mL | > 50 µg/mL
11 | COc1ccc(-c2cc(C)cn3c(CSCCc4ccccc4)cnc23)cc1 | 2 µg/mL (≈ 5.15 µM) | 3.1 µg/mL (≈ 7.98 µM) | 2.2 µg/mL (≈ 5.66 µM) | 2.2 µg/mL (≈ 5.66 µM) | 20 µg/mL | 19.6 µg/mL (≈ 50.4 µM)
12 | Cc1cc(I)cn2c(CSCCc3ccccc3)cnc12 | 0.68 µg/mL (≈ 1.67 µM) | 0.43 µg/mL (≈ 1.05 µM) | > 0.16 µg/mL | 0.12 µg/mL (≈ 0.294 µM) | ≥ 0.8 µg/mL | > 50 µg/mL
13 | Cc1cc(-c2cccc(O)c2)c2ncc(CSCCc3ccccc3)n2c1 | 1.6 µg/mL (≈ 4.27 µM) | 2.9 µg/mL (≈ 7.74 µM) | > 4 µg/mL | > 4 µg/mL | 20 µg/mL | 11.4 µg/mL (≈ 30.4 µM)
14 | Cc1cc(-c2ccc(O)cc2)c2ncc(CSCCc3ccccc3)n2c1 | 1.7 µg/mL (≈ 4.54 µM) | 2.7 µg/mL (≈ 7.21 µM) | 2.2 µg/mL (≈ 5.87 µM) | 2.2 µg/mL (≈ 5.87 µM) | 20 µg/mL | 13.7 µg/mL (≈ 36.6 µM)
15 | Nc1nc2c(ncn2COCCO)c(=O)[nH]1 [ACYCLOVIR] | – | – | – | – | > 400 µg/mL | > 200 µg/mL
16 | O=c1[nH]c(=O)n([C@H]2C[C@H](O)[C@@H](CO)O2)cc1/C=C/Br [BRIVUDINE] | 0.0038 µg/mL (≈ 0.0114 µM) | 362 µg/mL (≈ 1090 µM) | – | – | > 400 µg/mL | –
17 | Nc1ccn(C[C@@H](CO)OCP(=O)(O)O)c(=O)n1.O.O [CIDOFOVIR] | – | – | 0.1 µg/mL | 0.12 µg/mL | ≥ 100 µg/mL | 47 µg/mL
18 | Nc1nc2c(ncn2COC(CO)CO)c(=O)[nH]1 [GANCICLOVIR] | – | – | 0.51 µg/mL (≈ 2 µM) | – | 100 µg/mL | 146 µg/mL (≈ 572 µM)

Further lines, with some results ahead:

Row | EC50 (Human alphaherpesvirus 3 [1]) | EC50 (Human alphaherpesvirus 3 [2]) | EC50 (Human betaherpesvirus 5 [3]) | EC50 (Human betaherpesvirus 5 [4]) | Compound | MCC at 72 h [5] | CC50 at 72 h [6]
19 | > 20 µg/mL | > 20 µg/mL | > 100 µg/mL | > 100 µg/mL | Cc1cc(-c2ccccc2O)cn2c(CSCCc3ccccc3)cnc12 | 100 µg/mL | > 50 µg/mL
20 | 2.4 µg/mL (≈ 6.41 µM) | 3.7 µg/mL (≈ 9.88 µM) | 2.2 µg/mL (≈ 5.87 µM) | 2.2 µg/mL (≈ 5.87 µM) | Cc1cc(-c2cccc(O)c2)cn2c(CSCCc3ccccc3)cnc12 | 20 µg/mL | 50 µg/mL (≈ 134 µM)
21 | > 20 µg/mL | > 100 µg/mL | > 100 µg/mL | > 100 µg/mL | Cc1cc(-c2ccc(O)cc2)cn2c(CSCCc3ccccc3)cnc12 | ≥ 100 µg/mL | > 50 µg/mL
22 | > 4 µg/mL | > 4 µg/mL | 2.2 µg/mL (≈ 5.66 µM) | 2.5 µg/mL (≈ 6.43 µM) | COc1cccc(-c2cc(C)c3ncc(CSCCc4ccccc4)n3c2)c1 | 20 µg/mL | 36 µg/mL (≈ 92.7 µM)
23 | 8.3 µg/mL (≈ 21.4 µM) | 10.3 µg/mL (≈ 26.5 µM) | 10.9 µg/mL (≈ 28.1 µM) | 10.9 µg/mL (≈ 28.1 µM) | COc1cccc(-c2cc(C)cn3c(CSCCc4ccccc4)cnc23)c1 | 100 µg/mL | > 50 µg/mL
24 | 5.6 µg/mL (≈ 13.9 µM) | 8.3 µg/mL (≈ 20.6 µM) | 7.6 µg/mL (≈ 18.8 µM) | 4 µg/mL (≈ 9.91 µM) | Cc1cc(-c2cccc([N+](=O)[O-])c2)cn2c(CSCCc3ccccc3)cnc12 | ≥ 100 µg/mL | 43 µg/mL (≈ 107 µM)
25 | 1.7 µg/mL (≈ 4.66 µM) | 1.8 µg/mL (≈ 4.94 µM) | > 0.8 µg/mL | 1.8 µg/mL (≈ 4.94 µM) | Cc1cc(-c2ccsc2)cn2c(CSCCc3ccccc3)cnc12 | ≥ 4 µg/mL | > 50 µg/mL
26 | 3.6 µg/mL (≈ 10 µM) | > 4 µg/mL | 2 µg/mL (≈ 5.58 µM) | 2.2 µg/mL (≈ 6.14 µM) | Cc1cc(-c2ccccc2)cn2c(CSCCc3ccccc3)cnc12 | 20 µg/mL | 31 µg/mL (≈ 86.5 µM)
27 | > 100 µg/mL | 81 µg/mL (≈ 211 µM) | 2.2 µg/mL (≈ 5.74 µM) | 2.5 µg/mL (≈ 6.52 µM) | Cc1cc(-c2cccc(C#N)c2)cn2c(CSCCc3ccccc3)cnc12 | > 100 µg/mL | > 50 µg/mL
28 | 2.4 µg/mL (≈ 6.18 µM) | > 4 µg/mL | 3.1 µg/mL (≈ 7.98 µM) | 2.2 µg/mL (≈ 5.66 µM) | COc1ccc(-c2cc(C)c3ncc(CSCCc4ccccc4)n3c2)cc1 | 20 µg/mL | 25.8 µg/mL (≈ 66.4 µM)
